# Rows were chosen to be rich in hits. Some 0.99% of all compounds tested hit in one or more screens of this group.
# CaV13 FRET inh = Primary screen for inhibitors of IQ motif and Ca2+-dependent inactivation inhibitor domain binding in CACNA1D, Förster resonance energy transfer in living cells, …; HEK cells, CFP/YFP FRET ICDI-IQ, plate reader, 10 min; percent FRET-ratio fall versus neutral wells; inhibition, % at 12.3 µM; 340,000 tested, 0.098% active;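 active = mean replicate inhibition of at least 30% and at least 1% of replicates passing that level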;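 note: 0% = median of the neutral control wells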
# NPR2 activator = GC-B (human) receptor activation; AID 1920062; P20594; 370,000 tested, 0.11% active; HEK293-GC-B cells, CNP EC30, cGMP TR-FRET; 0% at EC30 CNP, 100% saturating CNP; activation, % at 10 µM;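 active = activation at 10 µM reaching about 35% in either raw or pattern-adjusted values, limit read from the data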
# CASP6 VEID inh = blocks human caspase-6 cleavage activity; P55212; purified caspase-6, Z-VEID-R110 cleavage fluorescence; inhibition, % at 12.5 µM; 350,000 tested, 0.53% active;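 active = mean inhibition across replicates at least about 35%, with every replicate also reaching that limit, limit read from the data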;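 note: 0% = median of neutral control wells and 100% = no fluorescence left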
# NSD2 inh = inhibitors of human histone methyltransferase NSD2. O96028. NSD2 peptide methylation, AlphaScreen, 120 min. inhibition, % at 12.5 µM. 310,000 tested, 0.54% active. AID 743445; in the data active = inhibition above about 50%
# FN deposit inh = fibronectin deposition inhibition. 350,000 tested, 0.086% active. inhibition, % at 12.6 µM. AH1F fibroblasts, Alexa488-fibronectin deposition fluorescence, overnight;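 active = mean inhibition across replicates of 30% or more, regardless of how many single replicates reach that level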;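 note: positive control wells lacked labelled fibronectin entirely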
#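 Assay system: AH1F fibroblast monolayer, labelled fibronectin deposition. Amount: 10000 cells per well. Also added: labelled fibronectin 24 nM. Compound: single-point pinned compound. Incubation: cell attachment 1 h, compound and FN exposure overnight. Detection: fluorescence after three HBSS washes, excitation 485 nm, emission 525 nm. Read-out: inhibition of fibronectin deposition signal.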
# GC-A act = GC-A (human) enzyme activation | HEK293 GC-A cells, cGMP TR-FRET, EC30 ANP; 0% at EC30 ANP, 100% saturating ANP | activation, % at 10 µM | AID 1671463 | P16066 | 370,000 tested, 0.14% active; in the data active = activation above about 40%
# * hit, by the source's call; nt = no result shown; + = active, no number.
SMILES,CaV13 FRET inh,NPR2 activator,CASP6 VEID inh,NSD2 inh,FN deposit inh,GC-A act
N#CC1=C(N)Oc2cc(O)ccc2C1c1ccc(Br)s1 (stereo unspecified),-11,-6,14,9,-4,75*
O=C(CN1CCOCCOCCOCC1)Nc1ccccc1,-3,5,nt,0,-2,-2
CCN1[C@@H]2c3ccc(-c4cccnc4)c(=O)n3C[C@@H]2[C@@H](CO)[C@@H]1C(=O)NC1CCCCC1,nt,nt,2,nt,nt,nt
C[C@H]1CN([C@@H](C)CO)C(=O)c2cc(NC(=O)C3CCCCC3)ccc2O[C@H]1CN(C)Cc1ccncc1,nt,nt,0,nt,nt,nt
CCC(=O)N1CC[C@@H]2[C@H]1c1cc(-c3ccc(C(=O)N(C)C)cc3)ccc1N[C@@H]2CO,nt,nt,6,nt,-8,nt
Cc1ccc(NC(=O)Nc2nnc(-c3ccccc3)o2)cc1,-3,4,38*,0,-11,-1
CC(C)CC#Cc1ccc2c(c1)O[C@@H](CN(C)C(=O)c1cccc(F)c1)[C@@H](C)CN([C@H](C)CO)S2(=O)=O,nt,nt,1,nt,-9,nt
O=C(COC(=O)c1ccccc1OCc1ccccc1Cl)NC1CCS(=O)(=O)C1 (stereo unspecified),-1,2,61*,0,2,-4
CCOc1cc(S(=O)(=O)Nc2cc(C)cc(C)c2)ccc1Cl,-7,47*,nt,-1,nt,-3
CCOc1ccc(C2CC(c3c(O)c4ccccc4oc3=O)=NN2c2ccccc2)cc1OC (stereo unspecified),165*,2,-3,-16,-5,7
O=S(=O)(O)c1cc(Cl)cc(N=Nc2ccc(O)cc2O)c1O,-17,-1,77*,113*,9,-5
COc1ccc(NC(=O)/C(C#N)=C\c2ccc(Br)o2)cc1,-4,-3,45*,-2,0,-1
O=C(CSc1nc2ccccc2s1)N/N=C/c1ccccc1C(=O)O,-1,4,2,0,5,0
COc1ccc(N(C(=O)CCl)C(C(=O)NCCc2ccccc2)c2cccs2)cc1Cl (stereo unspecified),-5,-12,1,0,34*,-35
C[C@H]1CN([C@@H](C)CO)C(=O)c2cc(C#CCN(C)C)cnc2O[C@H]1CN(C)C(=O)c1ccc2c(c1)OCO2,nt,nt,57*,nt,0,nt
CN(Cc1ccccc1)S(=O)(=O)c1ccc(Cl)c(C(=O)OCC(N)=O)c1,-2,-4,4,0,-4,-3
CCCn1c(-c2cc(OC)c(OC)c(OC)c2)nc2nc3ccccc3nc21,-5,18,nt,-6,nt,19
C[C@@H]1CCCCO[C@H](CN(C)S(=O)(=O)c2ccccc2)[C@H](C)CN([C@@H](C)CO)C(=O)c2cc(NC(=O)CCCN(C)C)ccc2O1,nt,nt,0,nt,-7,nt
CC1CCc2c(c3ccccc3n2C(=O)CCl)C1 (stereo unspecified),-19,0,96*,-1,19,-27
Nc1cc(C(Cl)=C(Cl)Cl)c(S(N)(=O)=O)cc1S(N)(=O)=O,-5,-7,76*,nt,-2,3
COc1ccc(-c2oc3ncnc(NCCCN(C)C)c3c2-c2ccc(OC)cc2)cc1,-5,2,-2,7,nt,16
COc1ccccc1S(=O)(=O)N[C@@H]1CC[C@@H](CCn2cc(C3CCCC3)nn2)O[C@@H]1CO,nt,nt,-1,nt,-1,nt
Cc1noc(C)c1S(=O)(=O)Nc1ccc2c(c1)C(=O)N([C@@H](C)CO)C[C@@H](C)[C@H](CN(C)S(=O)(=O)c1cn(C)cn1)OCCCC[C@@H](C)O2,nt,nt,2,nt,2,nt
O=C1c2sc3nc4n(c(=O)c3c2CCC1Br)CCCCC4 (stereo unspecified),-4,-3,nt,+,-19,4
CO[C@@H]1CN(C)C(=O)c2ccc(NS(C)(=O)=O)cc2OC[C@@H](C)N(C)C[C@@H]1C,nt,nt,-1,nt,-2,nt
O=C(O)c1cccc(N2C(=O)/C(=C/c3ccc(SCc4ccc(Cl)cc4)o3)SC2=S)c1,-5,1,72*,112*,-9,-8
O=C(O)CCCCCn1c(O)c(C=C2N=c3ccccc3=N2)sc1=S,-5,-8,15,15,-1,1
OC[C@H]1[C@H](c2ccc(-c3ccccc3F)cc2)[C@H]2CN(Cc3cccnc3)CCCCN21,nt,nt,47*,nt,nt,nt
O=C(O)c1cccc(-n2c(O)c(C=C3N=c4ccccc4=N3)sc2=S)c1,-3,-6,59*,nt,-6,-2
Oc1ccc(-c2nc3cnccn3c2Nc2ccc3c(c2)OCCO3)cc1,-3,29,1,nt,-4,41*
